Measurements taken from ChEMBL document CHEMBL1136967, “High-affinity, non-nucleotide-derived competitive antagonists of platelet P2Y12 receptors” (J Med Chem, 2009).

Key:
P2Y purinoceptor 12 [1] = molecular target: T1, P2Y purinoceptor 12 (Homo sapiens, UniProt Q9H244); test: Displacement of [3H]PSB0413 from human platelet P2Y12 receptor
Outline: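 Membranes from outdated human blood-bank platelets (4-5 days post-donation), washed, centrifuged, homogenized, stored at -80 °C. 100 µg protein incubated with 5 nM [³H]PSB-0413 in 50 mM Tris-HCl pH 7.4 for 1 h at rt, then filtered over GF/B. Nonspecific binding with 1 mM ADP. Screen at 10 µM. Ki from curves of 6-7 concentrations over 3 log units. At least three experiments in triplicate.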

P2Y purinoceptor 12 [2] = molecular target: T1, P2Y purinoceptor 12; test: Displacement of [3H]PSB0413 from human platelet P2Y12 receptor at 10 uM
Outline: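 Human platelet membranes (100 µg protein) incubated with 5 nM [3H]PSB-0413 and test compound at 10 µM in 50 mM Tris-HCl pH 7.4 for 1 h at rt, then filtered over GF/B. Nonspecific binding defined with 1 mM ADP; result expressed as % inhibition of radioligand binding.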

[3] = Cytotoxicity against human 1539 cells after 72 hrs to 144 hrs by MTT assay; assay type: functional, cell-based
Outline: (§1)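 Cells grown in DMEM with 10% fetal calf serum, penicillin and streptomycin at 37 °C, 5% CO₂. Seeded at 2000 cells/well, 24 h, then medium renewed and compounds added (DMSO stocks; final DMSO 1%) at 0.1, 1 and 100 µM, or full dose-inhibition curves. Exposure 72-144 h. MTT 1 h, crystals dissolved in DMSO, absorbance 570 nm (reference 690 nm). Viability relative to 1% DMSO wells. Triplicates, 3-8 experiments.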

[4] = Cytotoxicity against human 1321N1 cells after 72 hrs to 144 hrs by MTT assay; assay type: functional, cell-based; outline: as §1
[5] = Cytotoxicity against human 1539 cells at 100 uM after 72 hrs to 144 hrs by MTT assay; assay type: functional
Outline: (§2)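 1321N1 astrocytoma and 1539 melanoma cells grown in DMEM with 10% FCS and penicillin/streptomycin at 37 °C, 5% CO2. Seeded at 2000 cells/well for 24 h, then medium replaced and compound added from 10 mM DMSO stocks (final DMSO 1%). Incubation 72-144 h, then MTT (5 mg/mL stock) for 1 h. Formazan dissolved in DMSO, A570 read against 690 nm reference. Viability relative to 1% DMSO wells; triplicates, 3-8 experiments.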

[6] = Cytotoxicity against human 1321N1 cells at 0.1 uM after 72 hrs to 144 hrs by MTT assay; assay type: functional; outline: as §2
[7] = Cytotoxicity against human 1539 cells at 0.1 uM after 72 hrs to 144 hrs by MTT assay; assay type: functional; outline: as §2
[8] = Cytotoxicity against human 1321N1 cells at 1 uM after 72 hrs to 144 hrs by MTT assay; assay type: functional; outline: as §2
[9] = Cytotoxicity against human 1321N1 cells at 100 uM after 72 hrs to 144 hrs by MTT assay; assay type: functional; outline: as §2
[10] = Cytotoxicity against human 1539 cells at 1 uM after 72 hrs to 144 hrs by MTT assay; assay type: functional; outline: as §2
P2Y purinoceptor 12 [11] = molecular target: T1, P2Y purinoceptor 12; test: Antagonist activity at P2Y12 receptor expressed in human astrocytoma cells assessed as right shift of concentration response curve; assay type: functional, cell-based
Homo sapiens [12] = organism: Homo sapiens; test: Selectivity for human platelet P2Y12 receptor over human P2Y1 receptor
Homo sapiens [13] = organism: Homo sapiens; test: Selectivity for human platelet P2Y12 receptor over human P2Y4 receptor
Homo sapiens [14] = organism: Homo sapiens; test: Selectivity for human platelet P2Y12 receptor over human P2X4 receptor
Homo sapiens [15] = organism: Homo sapiens; test: Selectivity for human platelet P2Y12 receptor over human P2X2 receptor
Homo sapiens [16] = organism: Homo sapiens; test: Selectivity for human platelet P2Y12 receptor over human P2Y2 receptor
[17] = Toxicity in po dosed rat; assay type: organism-based; settings: in vivo

T1 sequence (Q9H244 whole entry): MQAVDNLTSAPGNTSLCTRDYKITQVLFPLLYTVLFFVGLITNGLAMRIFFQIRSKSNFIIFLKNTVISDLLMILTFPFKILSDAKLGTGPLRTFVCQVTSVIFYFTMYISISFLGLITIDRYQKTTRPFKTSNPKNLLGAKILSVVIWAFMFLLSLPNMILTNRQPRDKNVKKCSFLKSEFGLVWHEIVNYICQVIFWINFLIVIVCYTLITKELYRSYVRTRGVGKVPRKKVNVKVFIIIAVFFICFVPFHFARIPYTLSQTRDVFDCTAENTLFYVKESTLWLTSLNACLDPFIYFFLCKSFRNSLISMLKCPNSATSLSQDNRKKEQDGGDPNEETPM

| SMILES | Ki (P2Y purinoceptor 12 [1]) | inhibition (P2Y purinoceptor 12 [2]) | also measured |
| --- | --- | --- | --- |
| Cc1cc(O)c2c(c1)C(=O)c1cc(O)cc(O)c1C2=O [EMODIN] | > 10 µM | 5% | – |
| O=c1[nH]cc(F)c(=O)[nH]1 [FLUOROURACIL] | – | – | EC50 [3]: 5.71 µM; EC50 [4]: 53.2 µM |
| Nc1ccccc1Nc1cc(S(=O)(=O)O)c(N)c2c1C(=O)c1ccccc1C2=O | > 10 µM | 37% | – |
| Nc1c(S(=O)(=O)O)cc(Nc2cccc([N+](=O)[O-])c2)c2c1C(=O)c1ccccc1C2=O | > 10 µM | 17% | – |
| COC(=O)c1cc(O)c2c(c1)C(=O)c1cccc(O)c1C2=O [RHEIN METHYLESTER] | > 10 µM | 2% | – |
| Nc1c(S(=O)(=O)[O-])cc(Nc2cccc3ccccc23)c2c1C(=O)c1ccccc1C2=O.[Na+] | > 10 µM | 25% | Activity [5]: 89%; Activity [6]: 114%; Activity [7]: 96%; Activity [8]: 126%; Activity [9]: 116%; Activity [10]: 95% |
| Cc1cc(C)c(Nc2cc(S(=O)(=O)O)c(N)c3c2C(=O)c2ccccc2C3=O)c(C)c1N | > 10 µM | 35% | – |
| Nc1c(S(=O)(=O)O)cc(Nc2ccc(Nc3ccccc3)c(C(=O)O)c2)c2c1C(=O)c1ccccc1C2=O | 0.021 µM | – | – |
| O=C1c2c(O)cccc2C([C@@H]2O[C@H](CO)[C@@H](O)[C@H](O)[C@H]2O)c2cc(CO)cc(O)c21 (some centres undefined) [ALOIN] | > 10 µM | 2% | – |
| Nc1c(S(=O)(=O)O)cc(NCc2ccccc2)c2c1C(=O)c1ccccc1C2=O | > 10 µM | 11% | – |
| Cc1cc(O)c2c(c1)C(=O)c1cc(O[C@@H]3O[C@@H](C)[C@H](O)[C@@H](O)[C@H]3O)cc(O)c1C2=O [FRANGULIN A] | > 10 µM | 4% | – |
| Nc1c(S(=O)(=O)[O-])cc(Nc2ccc(Cl)cc2)c2c1C(=O)c1ccccc1C2=O.[Na+] | – | – | Activity [5]: 129%; Activity [6]: 117%; Activity [7]: 99%; Activity [8]: 116%; Activity [9]: 120%; Activity [10]: 95% |
| Nc1c(S(=O)(=O)O)cc(Nc2ccc(Nc3ncccn3)cc2)c2c1C(=O)c1ccccc1C2=O | 10 µM | 57% | – |
| COc1cccc2c1C(=O)c1c(O)c3c(c(O)c1C2=O)C[C@@](O)(C(=O)CO)C[C@@H]3O[C@H]1C[C@H](N)[C@H](O)[C@H](C)O1 [DOXORUBICIN] | > 10 µM | 7% | – |
| Cc1cc(O)c2c(c1)C(=O)c1cccc(O)c1C2=O [CHRYSOPHANOL] | > 10 µM | 13% | – |
| Cc1cc(C)c(Nc2cc(S(=O)(=O)O)c(N)c3c2C(=O)c2ccccc2C3=O)c(C)c1 [ACID BLUE 129] | > 10 µM | 30% | – |

| SMILES | Ki (P2Y purinoceptor 12 [1]) | inhibition (P2Y purinoceptor 12 [2]) | also measured |
| --- | --- | --- | --- |
| Nc1ccc(Nc2cc(S(=O)(=O)O)c(N)c3c2C(=O)c2ccccc2C3=O)cc1 | > 10 µM | 30% | – |
| Cc1cc(O)c2c(c1)C(=O)c1cc(O[C@@H]3OC[C@](O)(CO)[C@H]3O)cc(O)c1C2=O [FRANGULIN B] | > 10 µM | 4% | – |
| Cc1cc(O)c2c(c1)Cc1cc(O)cc(O)c1C2=O [EMODIN ANTHRONE] | > 10 µM | 1% | – |
| Nc1c(S(=O)(=O)O)cc(Nc2ccc(Nc3ccccc3)c(S(=O)(=O)O)c2)c2c1C(=O)c1ccccc1C2=O | – | – | Kb (P2Y purinoceptor 12 [11]): 0.0004 µM; pKb (P2Y purinoceptor 12 [11]): 9.4 |
| O=C1c2c(O)ccc(O)c2C(=O)c2c(NCCNCCO)ccc(NCCNCCO)c21 [MITOXANTRONE] | > 10 µM | – | – |
| CN(C)[C@@H]1C(O)=C(C(N)=O)C(=O)[C@@]2(O)C(O)=C3C(=O)c4c(O)cccc4[C@@](C)(O)[C@H]3C[C@@H]12 [TETRACYCLINE] | > 10 µM | 2% | – |
| Nc1c(S(=O)(=O)O)cc(Nc2ccc(Nc3ncccn3)c(S(=O)(=O)O)c2)c2c1C(=O)c1ccccc1C2=O | – | – | fold change (FC) (Homo sapiens [12]): 100; fold change (FC) (Homo sapiens [13]): 100; fold change (FC) (Homo sapiens [14]): 100; fold change (FC) (Homo sapiens [15]): 100; fold change (FC) (Homo sapiens [16]): 100 |
| Nc1c(S(=O)(=O)O)cc(Nc2ccc(O)cc2)c2c1C(=O)c1ccccc1C2=O | 10 µM | 50% | – |
| CN(C)[C@@H]1C(O)=C(C(N)=O)C(=O)[C@@]2(O)C(O)=C3C(=O)c4c(O)ccc(Cl)c4[C@@](C)(O)[C@H]3C[C@@H]12 [CHLORTETRACYCLINE] | > 10 µM | 6% | – |
| COc1cc(O)c2c(c1)C(=O)c1cc(C)cc(O)c1C2=O [PHYSCION] | > 10 µM | 7% | – |
| Nc1ccc(-c2ccc(N)c3c2C(=O)c2ccccc2C3=O)c2c1C(=O)c1ccccc1C2=O | – | – | LD50 [17]: > 5000 mg/kg |
| Nc1c(S(=O)(=O)O)cc(Nc2ccccc2O)c2c1C(=O)c1ccccc1C2=O | 10 µM | 45% | – |
| O=C1c2cccc(O)c2C(=O)c2c(O)cc(CO)cc21 [ALOE-EMODIN] | > 10 µM | 2% | – |
| COc1ccc(CCNc2cc(S(=O)(=O)O)c(N)c3c2C(=O)c2ccccc2C3=O)cc1OC | > 10 µM | 23% | – |
| Nc1c(S(=O)(=O)O)cc(NCCc2ccccc2)c2c1C(=O)c1ccccc1C2=O | > 10 µM | 16% | – |
| CC(=O)Nc1ccc(Nc2cc(S(=O)(=O)O)c(N)c3c2C(=O)c2ccccc2C3=O)cc1 | > 10 µM | 4% | – |
